Consider 36 molecules from ChEMBL document CHEMBL4325885, “Design, synthesis, and biological evaluation of novel phenol ether derivatives as non-covalent proteasome inhibitors” (Eur J Med Chem, 2019).

Each structure is given as a SMILES string. Some results are limits rather than exact numbers.

In data set [1] the target is T1, Proteasome Macropain subunit MB1 (Homo sapiens, UniProt P28074).
T1 sequence (P28074 whole entry): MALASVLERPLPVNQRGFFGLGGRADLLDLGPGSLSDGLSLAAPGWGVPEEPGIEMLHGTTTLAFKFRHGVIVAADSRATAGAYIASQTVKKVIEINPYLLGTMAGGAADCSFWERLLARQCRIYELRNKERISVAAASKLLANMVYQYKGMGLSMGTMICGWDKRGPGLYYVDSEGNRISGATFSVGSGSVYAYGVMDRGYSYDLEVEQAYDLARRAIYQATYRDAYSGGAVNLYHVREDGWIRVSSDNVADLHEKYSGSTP
Nature of the data set: Inhibition of human chymotrypsin-like activity of 20S constitutive proteasome using Suc-LLVY-AMC as substrate preincubated for 15 mins followed by substrate addition by fluorescence assay.

For data set [2], the target named is T2, Proteasome Macropain subunit MB1 (Homo sapiens) (UniProt P28074).
T2 sequence (whole entry): T1 sequence (P28074 whole entry)
As to the kind of experiment: Inhibition of human chymotrypsin-like activity of 20S constitutive proteasome at 10 uM using Suc-LLVY-AMC as substrate preincubated for 15 mins followed by substrate addition by fluorescence assay relative to control.

Data set [3] concerns MV4-11. Nature of the data set: Antiproliferative activity against human MV4-11 cells after 72 hrs by MTS/PMS assay. Format: functional, cell-based. The conditions noted are these: MV4-11, 72 h. The gist of the method: (§1)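 Cells kept at 37 °C, 5% CO2; RPMI 8226 and MM.1S in RPMI-1640, MV-4-11 in IMDM, each with 10% FBS and penicillin/streptomycin. Seeding per well: RPMI 8226 5×10³, MM.1S 3×10⁴, MV-4-11 8×10³. Graded compound concentrations or 0.2% DMSO for 72 h. MTS/PMS added for 2-4 h at 37 °C, OD read at 490 nm minus 690 nm background. IC50 from variable-slope sigmoidal fit.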

For data set [4], the target named is T3, Proteasome subunit beta type-8 (Homo sapiens, UniProt P28062).
T3 sequence (P28062 whole entry): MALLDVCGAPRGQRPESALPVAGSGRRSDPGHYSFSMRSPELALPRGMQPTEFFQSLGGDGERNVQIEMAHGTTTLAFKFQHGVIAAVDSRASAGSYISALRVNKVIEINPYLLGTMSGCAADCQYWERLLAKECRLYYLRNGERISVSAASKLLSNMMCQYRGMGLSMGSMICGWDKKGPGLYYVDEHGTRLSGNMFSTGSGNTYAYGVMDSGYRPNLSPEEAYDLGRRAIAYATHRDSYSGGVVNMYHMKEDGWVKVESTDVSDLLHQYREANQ
Nature of the data set: Inhibition of 20S immunoproteasome LMP7 (unknown origin) using Ac-ANW-AMC as substrate preincubated for 15 mins followed by substrate addition by fluorescence assay.

Data set [5] has as its system HepG2. Nature of the data set: Antiproliferative activity against human HepG2 cells after 72 hrs by MTT assay. Format: functional, cell-based. The conditions noted are these: HepG2, 72 h. An outline of the steps:
(§2)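 Cells kept at 37 °C, 5% CO2; HGC27 in RPMI-1640 and HepG2 in IMDM, each with 10% FBS and penicillin/streptomycin. Seeded at 1×10⁵ cells/well, then exposed to graded compound concentrations or 0.2% DMSO for 72 h. MTT (5 mg/mL) added for 4 h, formazan dissolved in DMSO, absorbance read at 570 nm. Inhibition = (A_control − A_sample)/A_control; IC50 from variable-slope sigmoidal fit.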
Background: Formazan colour is commonly taken as a measure of viable cells.

For data set [6], the system named is RPMI-8226. Nature of the data set: Antiproliferative activity against human RPMI8226 cells after 72 hrs by MTS/PMS assay. Type of data set: functional, cell-based. As to conditions: RPMI-8226, 72 h. An outline of the steps:
as §1

Data set [7] has as its system MM1.S. Nature of the data set: Antiproliferative activity against human MM1S cells after 72 hrs by MTS/PMS assay. Format: functional, cell-based. The gist of the method: as §1
Data set [8] can be described thus: Stability in human liver microsomes assessed as drug degradation at 1 uM measured within 30 mins in presence of NADPH by LC-MS/MS analysis. Format: ADME, Microsome. The conditions noted are these: read-out: Drug degradation. An outline of the steps:
(§3)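 Pooled human liver microsomes at 1.0 mg/mL protein in 0.1 M phosphate buffer saline pH 7.4 with 1 mM NADPH, preincubated 5 min at 37 °C. Reaction started by adding test compound at 1 μM, then incubated 0, 10, 20 or 30 min. Compound disappearance monitored.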
A general note: Liver microsomes are a subcellular fraction often used to study metabolism.

The test system of data set [9] is HGC-27. As to the kind of experiment: Antiproliferative activity against human HGC27 cells after 72 hrs by MTT assay. The conditions noted are these: HGC-27, 72 h. Format: functional, cell-based. The gist of the method: as §2
Data set [10] in a line: Stability in human liver microsomes at 1 uM measured after 30 mins in presence of NADPH by LC-MS/MS analysis. Format: ADME, Microsome. The conditions noted are these: 0.5 h. The gist of the method:
as §3

The term IC50 denotes the concentration that gives 50% inhibition. Read a high IC50 as weaker potency in that assay. Regarding `CCCc1ccc(OCC(=O)N(CC(=O)Nc2nncs2)C(C)C)cc1`, the half-inhibitory concentration (IC50) in [1] worked out at 3860 nM. This lies in the single-digit micromolar range.

Broadly, the inhibition is the percentage by which the read-out fell short of the control. A low value points to a response near the control. For the molecule `CCCc1ccc(OCC(=O)N(CCC(=O)NCc2cccnc2)C(C)C)cc1`, the inhibition in data set [2] worked out at 12.7%.

Consider `CCCc1ccc(OCC(=O)N(Cc2nc(-c3cccnc3)no2)C(C)C)cc1`, for which the IC50 was more than 20000 nM in data set [3]; more than 10000 nM in [4]; 2950 nM in data set [5]; more than 20000 nM in [6]; 92 nM in [1]; more than 20000 nM in [7]. In [9], this molecule gave a half-inhibitory concentration (IC50) of 3350 nM. For the same molecule, the metabolised at 0.5 h, 1 µM in [8] was more than 50%. The molecule also yielded an inhibition in data set [2] of 80.2%.

In the case of `CCCc1ccc(OCC(=O)N(CCNC(=O)NCc2cccnc2)C(C)C)cc1`, the inhibition in [2] is 38.7%.

For `CCc1ccc(OCC(=O)N(CC(=O)Nc2ccnnc2)C(C)C)cc1`, inhibition in data set [1] was half-maximal at 243 nM (IC50).

As for `CCCc1ccc(OCC(=O)N(CC(=O)Nc2ccc(C(F)(F)F)cc2)C(C)C)cc1`, the concentration for half-maximal inhibition (IC50) in [1] was 922 nM.

On to `CCCc1ccc(OCC(=O)N(CC(=O)Nc2nc3ccc(OC)cc3s2)C(C)C)cc1`, for which the IC50 in [1] turned out to be 1110 nM.

On to `CCCCc1ccc(OCC(=O)N(CC(=O)Nc2ccnnc2)C(C)C)cc1`, for which the IC50 in data set [3] was more than 20000 nM; in [4], more than 10000 nM; in [5], 3910 nM; in data set [6] it was more than 20000 nM; in [1], 49 nM; in data set [7], more than 20000 nM. Moreover, in data set [9], inhibition was half-maximal at 4620 nM (IC50). Moreover, the Stability result in data set [10] was “Stable”.

Consider `CC(C)Cc1ccc(OCC(=O)N(CC(=O)Nc2ccnnc2)C(C)C)cc1`, for which inhibition in data set [1] was half-maximal at 118 nM (IC50). This lies in the sub-micromolar range.

The molecule `CCCc1ccc(OCC(=O)N(CC(=O)Nc2ccncc2)C(C)C)cc1` showed an IC50 in data set [1] of 100 nM.

Regarding `CCCc1ccc(OCC(=O)N(CC(=O)Nc2ccc(OC)c(OC)c2)C(C)C)cc1`, inhibition in [1] was half-maximal at 4730 nM (IC50).

On to `CCCc1ccc(OCC(=O)N(CCC(=O)Nc2cccnc2)C(C)C)cc1`, for which the inhibition in data set [2] is 15.5%.

The molecule `CCCc1ccc(OCC(=O)N(CC(=O)Nc2ccc(C#N)cc2)C(C)C)cc1` yielded a half-inhibitory concentration (IC50) in data set [1] of 361 nM.

Molecule `CCCc1ccc(OCC(=O)N(CCNC(=O)Nc2cccnc2)C(C)C)cc1` returned an inhibition in [2] of 13.8%.

`CCCc1ccc(OCC(=O)N(CC(=O)Nc2ccnnc2)C(C)C)cc1`: the IC50 in data set [1] was 89 nM.

Regarding `CCCc1ccc(OCC(=O)N(CC(=O)Nc2ccccc2OC)C(C)C)cc1`, in data set [1], the IC50 is more than 10000 nM.

Take `CCCc1ccc(OCC(=O)N(CC(=O)Nc2ccccn2)C(C)C)cc1`: the half-inhibitory concentration (IC50) in data set [1] worked out at 836 nM.

In data set [2], `CCCc1ccc(OCC(=O)N(CCNC(=O)c2cccnc2)C(C)C)cc1` displayed an inhibition of 30.8%.

Take `CCCc1ccc(OCC(=O)N(CC(=O)NCc2cccnc2)C(C)C)cc1`: the inhibition in [2] was 1.16%.

As to `CCCc1ccc(OCC(=O)N(CC(=O)Nc2ccon2)C(C)C)cc1`, the half-inhibitory concentration (IC50) in data set [1] was found to be 2010 nM.

In [1], `CC(C)N(CC(=O)Nc1ccnnc1)C(=O)COc1ccc(CCO)cc1` came in with an IC50 of 968 nM.

For the molecule `CCCc1ccc(OCC(=O)N(CC(=O)Nc2cnccn2)C(C)C)cc1`, in data set [1], the half-inhibitory concentration (IC50) stood at 395 nM.

`CCCc1ccc(OCC(=O)N(CC(=O)Nc2ccc(F)cc2)C(C)C)cc1` registered a concentration for half-maximal inhibition (IC50) in [1] of 1200 nM.

With `COC(=O)Cc1ccc(OCC(=O)N(CC(=O)Nc2ccnnc2)C(C)C)cc1`, in data set [1], the IC50 came to 1560 nM.

On to `CCOc1ccc(OCC(=O)N(CC(=O)Nc2ccnnc2)C(C)C)cc1`, for which the concentration for half-maximal inhibition (IC50) in data set [1] was 259 nM.

Take `CC(C)N(CC(=O)Nc1ccnnc1)C(=O)COc1ccc(C(F)(F)F)cc1`: it took 952 nM to reach half-maximal inhibition in data set [1] (IC50).

In data set [1], `CCCc1ccc(OCC(=O)N(CC(=O)Nc2ccc3ccccc3c2)C(C)C)cc1` yielded a concentration for half-maximal inhibition (IC50) of 5910 nM.

Molecule `CCCc1ccc(OCC(=O)N(CC(=O)Nc2ccc(OC)cc2)C(C)C)cc1` had a concentration for half-maximal inhibition (IC50) in data set [1] of 952 nM.

`Cc1ccc(OCC(=O)N(CC(=O)Nc2ccnnc2)C(C)C)cc1`: the IC50 in data set [1] was determined as 481 nM.

As to `CCCc1ccc(OCC(=O)N(CC(=O)Nc2ccc(S(C)(=O)=O)cc2)C(C)C)cc1`, the IC50 was more than 20000 nM in data set [3]; more than 10000 nM in data set [4]; 2870 nM in [5]; more than 20000 nM in [6]; 230 nM in data set [1]; more than 20000 nM in [7]. Also, the midpoint of inhibition in [9], the IC50, lay at 2470 nM.

Turning to `COc1ccc(OCC(=O)N(CC(=O)Nc2ccnnc2)C(C)C)cc1`, the IC50 in data set [1] was found to be 579 nM.

In data set [1], `CCCCCc1ccc(OCC(=O)N(CC(=O)Nc2ccnnc2)C(C)C)cc1` had an IC50 of 64 nM.

For `CC(C)N(CC(=O)Nc1ccnnc1)C(=O)COc1ccc(Br)cc1`, 405 nM corresponded to half-maximal inhibition in [1] (IC50).

In data set [1], `CCCc1ccc(OCC(=O)N(CC(=O)Nc2cncnc2)C(C)C)cc1` yielded an IC50 of 280 nM.

For `CCCc1ccc(OCC(=O)N(CC(=O)Nc2cccc(OC)c2)C(C)C)cc1`, in [1], the IC50 worked out at 2000 nM.

`CCCc1ccc(OCC(=O)N(CC(=O)Nc2cccnc2)C(C)C)cc1`: the Stability result in data set [10] is reported as “Stable”. The molecule also registered a concentration for half-maximal inhibition (IC50) in data set [1] of 1680 nM. In [2], this molecule displayed an inhibition of 58.2%.
